High-throughput results deposited in PubChem BioAssay by several laboratories.
Only some compounds are listed: those with a hit (about 2.8% of all), similar ones and a draw of the others.
Wee1 stabilizer – human Wee1 degradation inhibition, primary screen. P30291. HeLa Luc-Wee1K328M stability, luciferase luminescence; 100% = proteasome inhibitor MG132 effect. reporter increase, % at 5 µM. 220,000 compounds, 1.2% hits. AID 1321;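 active means activation above the mean of all tested compounds plus 3 SD, set per screening run, cut at about 8.8% in these data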;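 further: cells exposed to compound for 20 h before luminescence read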
Target sequence (P30291 whole entry K328M): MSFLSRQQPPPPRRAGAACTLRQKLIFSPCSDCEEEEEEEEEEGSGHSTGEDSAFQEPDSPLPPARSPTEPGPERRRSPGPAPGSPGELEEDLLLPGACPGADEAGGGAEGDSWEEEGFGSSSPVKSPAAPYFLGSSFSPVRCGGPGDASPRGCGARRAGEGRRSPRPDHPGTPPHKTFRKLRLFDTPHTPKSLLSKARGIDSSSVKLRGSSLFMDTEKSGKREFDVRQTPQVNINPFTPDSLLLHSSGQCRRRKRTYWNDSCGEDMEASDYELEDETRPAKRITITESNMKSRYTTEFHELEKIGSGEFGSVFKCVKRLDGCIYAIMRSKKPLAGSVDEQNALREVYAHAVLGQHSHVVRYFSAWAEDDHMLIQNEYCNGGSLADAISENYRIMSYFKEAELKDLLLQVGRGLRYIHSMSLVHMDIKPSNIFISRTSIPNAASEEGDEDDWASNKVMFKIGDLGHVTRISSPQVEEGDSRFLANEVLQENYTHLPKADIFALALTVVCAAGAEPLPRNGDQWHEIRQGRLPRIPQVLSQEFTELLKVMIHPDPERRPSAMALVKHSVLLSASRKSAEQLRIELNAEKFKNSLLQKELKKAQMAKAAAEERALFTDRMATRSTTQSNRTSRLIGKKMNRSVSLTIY
p47phox inh – inhibitors of human p47phox binding; P14598; p47phox/p22phox peptide binding, fluorescence polarization, 2 h; inhibition, % at 24.7 µM; 220,000 compounds, 0.53% hits; AID 1274
14-3-3 Bad PPI – disrupts binding of bovine 14-3-3 zeta to phospho-Bad peptide. inhibition, % at 21.7 µM. P63103. 220,000 compounds, 0.71% hits. TR-FRET 14-3-3zeta/Dy647-pBad peptide displacement, 1 h;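 active means inhibition above about 70%, limit read from the data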
RBBP9 inhibitor – human RBBP9 hydrolase inhibition; 220,000 compounds, 0.2% hits; inhibition, % at 7.94 µM; AID 1515; recombinant RBBP9, FP-Rh probe fluorescence polarization;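 active means inhibition above the campaign mean of all tested compounds plus 3 SD, cut at about 14% in these data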
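System: RBBP9 protein / Quantity: 2.5 µM RBBP9 dispensing solution, before mixing / Also added: Serine-hydrolase probe FP-Rh, 375 nM pre-mixing / Dosing: 7.94 µM single dose, 0.794% DMSO / Timing: enzyme-compound preincubation 30 min, then probe labeling 45 min, 25 °C / Signal: FP readout at 525/598 nm / Controls: DMSO-treated enzyme wells and wells lacking RBBP9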
eIF4E 4G PPI – inhibitors of eIF4E and eIF4G interaction in translation initiation; inhibition, % at 21.7 µM; 220,000 compounds, 0.37% hits; P63073+Q04637; TR-FRET eIF4E-eIF4GI(517-606) binding, 2 h
Wee1 stab conf – human Wee1 degradation inhibition, confirmation; activation, % at 5 µM; shares compounds with Wee1 stabilizer; AID 1410; 1,100 compounds, 4% hits; HeLa Luc-Wee1K328M degradation, luminescence; vehicle 0%, proteasome-blocked wells 100%; in the data active means activation above about 8.9%
Numbers stand for hits; n = inactive; x = no result shown.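 How the source made its calls, unless noted: active means inhibition above about 30% (limit read from the data); inactive means the rest.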

SMILES | Wee1 stabilizer | p47phox inh | 14-3-3 Bad PPI | RBBP9 inhibitor | eIF4E 4G PPI | Wee1 stab conf
Cc1cc(C(=O)CN2C(=O)c3cccc(N)c3C2=O)c(C)n1Cc1cccs1 | n | n | n | n | n | x
CN(C)C(CNc1ncnc2sc3c(c12)CCCCC3)c1ccco1 (stereo unspecified) | 34 | n | n | n | n | n
CCn1c2ccccc2c(=O)c2ccccc21 | n | n | n | n | n | x
COc1cccc(OCc2ccc(Cl)cc2)c1C#N | n | n | n | n | n | x
COc1ccc(NS(=O)(=O)c2cc(NC(=O)c3ccccc3F)ccc2N2CCCC2)cc1 | 14 | n | n | n | n | n
CCC(=O)N(CCc1ccc(S(N)(=O)=O)cc1)C1CC(=O)N(c2ccc(OC)cc2)C1=O (stereo unspecified) | n | n | n | n | n | x
COC(=O)/C=C1/S/C(=N/NC(=O)c2ccc(Cl)cc2Cl)NC1=O | n | n | n | n | n | x
C/C(=N\NC(=O)c1cccnc1)c1ccc(C)c([N+](=O)[O-])c1 | n | n | n | n | n | x
Cc1ccc(NC(=O)Nc2ccc(Cl)cn2)cc1 | 11 | n | n | n | n | n
COc1cc(C)c(S(=O)(=O)N2CCOCC2)cc1C(C)C | n | n | n | n | n | x
CCS(=O)(=O)N1Cc2ccccc2CC1C(=O)Nc1ccc(F)cc1 (stereo unspecified) | 15 | n | n | n | n | n
Cn1cc(C(=O)NC2C3CC4CC(C3)CC2C4)cn1 (stereo unspecified) | n | n | n | n | n | x
COCCNc1c(-c2cc3ccc(C)c(C)c3[nH]c2=O)nc2ccccn12 | 13 | n | n | n | n | n
Cc1cc(/C=N/O)c(C)n1-c1cccc(Cl)c1 | n | n | n | n | n | x
O=C(Nc1ccc(F)cc1F)c1csc(-c2cccs2)n1 | 11 | n | n | n | n | n
Fc1cccc(CSc2nc3ncc(Cl)cc3[nH]2)c1 | 11 | n | n | n | n | n
CCOc1ccccc1N1CCN(CC(=O)N(CC(C)C)c2c(N)n(CC(C)C)c(=O)[nH]c2=O)CC1 | n | n | n | n | n | x
CCCCN1C(=O)C(=Nc2cccc3cnccc23)c2ccccc21 | n | n | n | n | n | x
COc1cc(/C=N/N=C(/C(=O)c2ccccc2)c2ccccc2)cc(OC)c1O | 12 | n | n | n | n | n
Cc1ccccc1/C=C1\CCCc2ccccc2C1=O | n | n | n | n | n | x
CC(C)CN(/C=N/c1sc2c(c1C#N)CCCCC2)CC(C)C | n | n | n | n | n | x
CNc1ncc(Cc2ccccc2)s1 | n | n | n | n | n | x
Cc1ccc(C(=O)O)cc1NC(=S)NC(=O)c1ccc(-c2ccc(Cl)cc2)o1 | 12 | n | n | n | n | n
CC(C)n1c(NCCO)nc2ccccc21 | 11 | n | n | n | n | n
Cc1ccc(O)c(-c2cc(C(=O)NCc3ccc4c(c3)OCO4)[nH]n2)c1 | n | n | n | n | n | x
SMILES | Wee1 stabilizer | p47phox inh | 14-3-3 Bad PPI | RBBP9 inhibitor | eIF4E 4G PPI | Wee1 stab conf
COc1ccc2c(=O)c(-c3ccccc3)coc2c1 | 9.9 | n | n | n | n | n
N#Cc1cccc(NC(=O)CSc2nnc(-c3n[nH]c4ccccc34)o2)c1 | 22 | n | n | n | n | n
O=C(NCCCN1CCOCC1)C(=O)N/N=C/c1c(Cl)cccc1Cl | 16 | n | n | n | n | n
COCCOC(=O)c1c(C)oc2ccc(OCc3ccccc3)cc12 | 14 | n | n | n | n | n
Cc1ccc(NC(=S)N2CCCC(O)C2)cc1 (stereo unspecified) | 14 | n | n | n | n | n
Cc1ccc2nc(-c3ccc4c(c3)NC(=O)CO4)cn2c1 | 20 | n | n | n | n | n
CCOC(=O)C(=O)N(Nc1ccccc1C)c1ccccc1C | n | n | n | n | n | x
O=C(CSCc1ccccc1)Nc1ccc2c(c1)OCO2 | 12 | n | n | n | n | n
COc1ccc(S(=O)(=O)N2CCCC2C(=O)Nc2ccc(C)cc2)cc1 (stereo unspecified) | n | n | n | n | n | x
COc1ccccc1NC(=O)CNC(=O)c1ccc(F)cc1 | 11 | n | n | n | n | n
Cc1ccc(NC(=O)c2cncc(Br)c2)c(O)c1 | 12 | n | n | n | n | n
CCOC(=O)c1c(-c2ccccc2)csc1NC(=O)CSc1nnc(C)s1 | 12 | n | n | n | n | n
CCn1ncc(Br)c1C(=O)Nc1cccc(F)c1 | 13 | n | n | n | n | n
O=C(COc1ncnc2ccccc12)c1ccc2c(c1)OCCO2 | n | n | n | n | n | x
CC1(C)CC(=O)C2=C(C1)OC(N)=C(C#N)C2c1cc2c(cc1[N+](=O)[O-])OCO2 (stereo unspecified) | 11 | n | n | n | n | n
Cc1cccc(NC(=O)CCSc2nnc(Cc3ccccc3)o2)c1 | n | n | n | n | n | x
O=[N+]([O-])c1ccccc1CSc1nc2ccccc2o1 | 44 | n | n | n | n | n
Clc1ccc(Nc2nc(C3CC3)cs2)cc1 | 12 | n | n | n | n | n
O=C(NCC(c1ccco1)N1CCCC1)c1ccccc1F (stereo unspecified) | n | n | n | n | n | x
C/C(=N\OC(=O)c1ccc(C)cc1)c1sc(C)nc1C | n | n | n | n | n | x
Cc1cc(C)n(-c2ccc(C(=O)N3CCC(CO)(Cc4ccccc4)CC3)cc2)n1 | n | n | n | n | n | x
CCn1c(SCC(=O)N/N=C(/C)c2ccncc2)nc2ccccc21 | 15 | n | n | n | n | n
CCn1cc([N+](=O)[O-])c(C(=O)Nc2nc3ccc(OC)cc3s2)n1 | n | n | n | n | n | x
COc1ccc(Cc2c(O)nc(SCC(=O)NC34CC5CC(CC(C5)C3)C4)[nH]c2=O)cc1 | n | n | n | n | n | x
O=C(O)CCCC(=O)N1N=C(c2ccccc2)CC1c1ccc2nccnc2c1 (stereo unspecified) | n | n | n | n | n | x
CCN(CC)C(=O)CNc1ccc(C(F)(F)F)cc1[N+](=O)[O-] | n | n | n | n | n | x
COc1ccc(/C=C/C(=O)OCC(=O)Nc2cc(C(F)(F)F)ccc2Cl)cc1 | n | n | n | n | n | x
COc1ccc(NC(=O)CSc2ccccn2)cc1 | n | n | n | n | n | x
CCOc1ccc(NC(=S)Nc2ccc(OCc3ccccc3)cc2)cc1 | 16 | n | n | n | n | n
CC(C)C1OC2(C)OC(=N)C1(C#N)C(C#N)(C#N)C2c1ccccc1 (stereo unspecified) | 17 | n | n | n | n | n
